According to ChEMBL document CHEMBL1122104, “Ring contraction of oleandrose on the macrolide antibiotic oleandomycin with [(Methoxycarbonyl)sulfamoyl]triethylammonium hydroxide inner salt” (1982):

Tests used:
Bacillus subtilis = assay: In vitro antibacterial activity against Bacillis subtilis (06A001), and minimum inhibitory concentration was determined; type: functional
In short: (§1)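 Broth dilution MIC determination, done per a previously described procedure. Each value is the mean of two determinations.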

Escherichia coli [1] = assay: In vitro antibacterial activity against Escherichia coli (51A470), and minimum inhibitory concentration was determined; type: functional; in short: as §1
Neisseria sicca [2] = assay: In vitro antibacterial activity against Neisseria sicca (66C000), and minimum inhibitory concentration was determined; type: functional; in short: as §1
Pasteurella multocida = assay: In vitro antibacterial activity against Pasteurella multocida (59A0001), and minimum inhibitory concentration was determined; type: functional; in short: as §1
Staphylococcus aureus [3] = assay: In vitro for antibacterial activity against Staphylococcus aureus (01A111), and minimum inhibitory concentration was determined; type: functional; in short: as §1
Staphylococcus aureus [4] = assay: In vitro for antibacterial activity against Staphylococcus aureus (01A400), and minimum inhibitory concentration was determined; type: functional; in short: as §1
Staphylococcus aureus [5] = assay: In vitro antibacterial activity against Staphylococcus aureus (01A052), and minimum inhibitory concentration was determined; type: functional; in short: as §1
Staphylococcus aureus [6] = assay: In vitro antibacterial activity against Staphylococcus aureus (01A005), and minimum inhibitory concentration was determined; type: functional; in short: as §1
Streptococcus pneumoniae = assay: In vitro antibacterial activity against Streptococcus pneumoniae (02J012), and minimum inhibitory concentration was determined; type: functional; in short: as §1
Streptococcus pyogenes = assay: In vitro antibacterial activity against Streptococcus pyogenes (02C203), and minimum inhibitory concentration was determined; type: functional; in short: as §1
Enterococcus faecalis = assay: In vitro antibacterial activity against Streptococcus faecalis (02A006), and minimum inhibitory concentration was determined; type: functional; in short: as §1
Escherichia coli [7] = assay: In vitro antibacterial activity against Escherichia coli (51A125), and minimum inhibitory concentration was determined
Escherichia coli [8] = assay: In vitro antibacterial activity against Escherichia coli (51A125), and minimum inhibitory concentration was determined; type: functional; in short: as §1
Neisseria sicca [9] = assay: In vitro antibacterial activity against Neisseria sicca (66C000), and minimum inhibitory concentration was determined

| MIC (Bacillus subtilis) | MIC (Escherichia coli [1]) | MIC (Neisseria sicca [2]) | MIC (Pasteurella multocida) | MIC (Staphylococcus aureus [3]) | MIC (Staphylococcus aureus [4]) | MIC (Staphylococcus aureus [5]) | MIC (Staphylococcus aureus [6]) | MIC (Streptococcus pneumoniae) | MIC (Streptococcus pyogenes) | MIC (Enterococcus faecalis) | MIC (Escherichia coli [7]) | MIC (Escherichia coli [8]) | MIC (Neisseria sicca [9]) | Compound |
| --- | --- | --- | --- | --- | --- | --- | --- | --- | --- | --- | --- | --- | --- | --- |
| 0.78 | 6.25 | 1.56 | 6.25 | 0.78 | 1.56 | 0.39 | 0.39 | <0.01 | 0.1 | 1.56 | 400 |  |  | COC1CC(O[C@@H]2C(C)C(=O)O[C@H](C)[C@H](C)C(OC(C)=O)C(C)C(=O)[C@]3(CO3)C[C@H](C)[C@H](OC3OC(C)CC(N(C)C)[C@H]3O)[C@H]2C)OC(C)[C@@H]1O (some centres undefined) |
| 1.56 | 50 |  | 50 | 0.78 | 25 | 6.25 | 3.12 | <0.01 | 0.39 | 12.5 |  | >800 | 6.25 | C=CC1O[C@@H](O[C@@H]2C(C)C(=O)O[C@H](C)[C@H](C)C(OC(C)=O)C(C)C(=O)[C@]3(CO3)C[C@H](C)[C@H](OC3OC(C)CC(N(C)C)[C@H]3O)[C@H]2C)C[C@@H]1OC (some centres undefined) |
